Data published in ChEMBL document CHEMBL4513216, “Probing the Open Global Health Chemical Diversity Library for Multistage-Active Starting Points for Next-Generation Antimalarials” (ACS Infect Dis, 2020).

Assay: Toxicity liver stage against HepG2, at 10uM
Format: cell-based
Design: test concentration 10 uM, cell line HepG2-A16-CD81EGFP
Conditions: human, HepG2-A16-CD81EGFP cells; read-out: INHIBITION
How it was run: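 Uninfected HepG2-A16-CD81EGFP cells, 3 × 10^3 per well, 1536-well, plated on prespotted compound at 10 μM final, parasite-free screening media added to match infected plates; puromycin 10 μM positive, DMSO 0.5% negative; run in parallel with 48 h PbLuc assay at 37 °C, 5% CO2; viability by CellTiter-Glo luminescence, normalized to controls.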

Compound	cytotoxicity at 10 µM [%]
Cc1cc(C)cc(CN2CCN(Cc3ccc4nonc4c3)CC2=O)c1	0.403
O=C1C[C@H]2[C@@H](CCN2C(=O)Cc2ccccc2)N1Cc1cccnc1	-3.86
CS(=O)(=O)N1CCCC12CCCN(C(=O)c1ccc3c(c1)OCO3)C2 (configuration not stated)	-144
Cc1nonc1CNC(=O)C(C)Oc1cccc(F)c1 (configuration not stated)	1.22
COc1cccc(-c2noc(-c3ccc(NCC(C)C)nc3)n2)c1OC	-12.2
COCCN1CCN(c2ccc(CN(C)C)cn2)CC1	-7.41
O=c1cccnn1CC1CN(CC2CCCC2)Cc2nccn2C1 (configuration not stated)	5.03
CCOCc1ccccc1NC(=O)NC1CCN(c2ccccc2)C1 (configuration not stated)	-6.31
COC(=O)c1sc2cccc(F)c2c1CNC(=O)C1CC1	-11.4
O=C(c1ccco1)N1CCO[C@@H]2CNCC[C@@H]2C1	-75.2
CCCS(=O)(=O)N1CCC(c2ccc(OC)cc2)CC1	2.02
Cc1cccc(C(C(=O)NCCCc2nnc3ccccn23)N(C)C)c1 (configuration not stated)	-7.88
CCCNC(=O)C(C)Oc1ccc(F)cc1 (configuration not stated)	-3.76
Cc1n[nH]c(SCC(=O)NC(c2ccncc2)C(C)C)n1 (configuration not stated)	16.4
CCN1CCN(C(C)(C)CNc2nc(C)cc(C3CCC3)n2)CC1	1.47
CC(C)C(=O)N1CCC2(CN(CC3CCCC3)C2)C1	3.86
COc1ncc(C(=O)NCc2ccccc2)cn1	-3.99
CCNC(=O)NC(=O)C(C)Nc1ccccc1OCCOC (configuration not stated)	4
CC(C)SCC(=O)N1CCCn2nc(C(=O)Nc3ccccc3)cc2C1	3.19
Cc1nc(C(=O)N2CCc3c(nc(-c4ccncc4)[nH]c3=O)C2)cs1	-6.37
COc1ccccc1C(=O)NS(=O)(=O)c1cncc(Br)c1	-6.05

Compound	cytotoxicity at 10 µM [%]
CNC(=O)[C@H]1C[C@@H]2CN(Cc3csc(C)n3)C[C@@H]2N1S(C)(=O)=O	-3.78
O=S(=O)(Cc1nc(C2CC2)no1)c1cc(F)ccc1F	7.81
c1cc(-c2ccc3nc(C4CCN(CC5CC5)CC4)nn3c2)ccn1	-0.966
O=C(NCCNc1ccc(C(F)(F)F)cn1)c1cncc(Br)c1	2.24
Cc1nc(CC(=O)NCCNc2nccc(C(F)(F)F)n2)cs1	14.3
Cc1ccc(CC(=O)NCC(O)c2cccc(C(F)(F)F)c2)cn1 (configuration not stated)	-18.6
COC(=O)C(NC(=O)C1CCC1)c1cc(F)ccc1F (configuration not stated)	5.54
Cc1nc(C)n(CC2CN(CCc3cccs3)CCO2)n1 (configuration not stated)	7.12
Cc1c(CC(=O)N2CCSCC2)nnn1-c1cccc(Cl)c1	-3.89
CCCN(CCC)C(=O)c1cc(CN2CCC(O)CC2)on1	1.29
CN1CCN(c2cc(NC(=O)c3cnccn3)ncn2)CC1	-1.23
COc1cnc(N2CCCN(Cc3ccc(F)cc3)CC2)nc1	-5.41
CCN(CC)C(=O)[C@@H]1C[C@@H](NC(=O)c2cccc(N(C)C)c2)CN1C	6.69
Cc1ccc(N2CCC3(CCN(Cc4csc(C)n4)CC3)CC2)nn1	9.43
OCCN(Cc1nc(-c2ccc3c(c2)OCO3)no1)Cc1cccs1	-0.191
O=C1CC(N2CCN(c3ccccc3O)CC2)C(=O)N1Cc1cccs1 (configuration not stated)	-0.872
CC(C)N(C)Cc1nnc2n1CCN(CC1CC1)CC2	0.319
Cc1ccc(C2CN(CCCC#N)CCO2)c(C)c1 (configuration not stated)	-2.16
CNc1nc2c(s1)C(=O)CN(C(=O)NCc1ccccc1)C2	24.4
O=C(Cn1ccc2ccccc21)N1CCC(Oc2cnccn2)CC1	4.61
N#Cc1cccc(CNC(=O)C2=NN(c3ccccc3)C(=O)CN2)c1	-3.44

Compound	cytotoxicity at 10 µM [%]
CCOc1cccc(C(=O)N2CCCn3nc(CCC(=O)O)cc3C2)c1	-3.43
CSCc1ccc(N2CCC(C(O)Cc3ccccc3)CC2)nc1 (configuration not stated)	2.45
CCCC(O)CN1CCC(=O)N(Cc2ccccc2)Cc2ccccc21 (configuration not stated)	5.24
CC(=O)NC1CCN(C(=O)c2cnc(COc3ccccc3)nc2O)C1 (configuration not stated)	-5.3
CCC(=O)Nc1ccc(N2CCC(OC)CC2)c(C(F)(F)F)c1	5.72
CC(NC(=O)C1=NN(C)C(=O)CC1)c1ccc(Cl)cc1Cl (configuration not stated)	-10.4
CC(C)(CNCc1ccc(OCc2cscn2)cc1)C(N)=O	-137
CN1C(=O)CC(C(=O)O)C12CCN(Cc1ccc(Cl)c(Cl)c1)CC2 (configuration not stated)	2.12
Cc1cnc(CN(C)C2CCN(Cc3nc4ccccc4n3C)C2)o1 (configuration not stated)	2.57
Cc1occc1C(=O)Nc1ccc(C(=O)NC[C@H]2CCCN2)cc1	-10.6
CNC(=O)CN1CCC12CCN(C(=O)Cc1ccccc1)C2 (configuration not stated)	-75.4
Cc1sc(-c2ccco2)nc1C(=O)N1CCCC1Cn1cccn1 (configuration not stated)	-11.2
Cn1cc(CN2CCCC(CCc3ccc(F)c(F)c3)C2)cn1 (configuration not stated)	-6.6
Cc1nc(NC2CCN(S(=O)(=O)c3ccccc3)CC2)[nH]c(=O)c1C	-3.45
Cc1ccc(C)c(OCc2cc(C(=O)N(C)Cc3nonc3C)no2)c1	-5.83
CN(C)C(=O)CCS(=O)(=O)Cc1cc(Cl)c2c(c1)OCO2	-5.09
COc1ccc(-c2nnsc2C(=O)N2CCOCC2)cc1	3.03
Cc1cccc(CN2C(=O)C[C@H]3[C@@H]2CCN3Cc2ccco2)n1	-1.39
Cn1c(C(=O)N2CCC(CC(N)=O)CC2)c(Cl)c2ccccc21	18.7
CC(C)N1c2sc(-c3ccsc3)nc2CC1C(=O)NC1CC1 (configuration not stated)	8.67
CC(CNC(=O)N1CCN(CC(F)F)CC1)Cc1cccs1 (configuration not stated)	-4.92

Compound	cytotoxicity at 10 µM [%]
Cn1nc2c(cc1=O)CN(CC(=O)NC1CCCCNC1=O)CC2 (configuration not stated)	1.9
Cn1cc(C2CC(=O)NC23CCN(CC2CC2)CC3)cn1 (configuration not stated)	-7.28
CCOc1ncccc1CNS(=O)(=O)c1ccc2c(c1)CCO2	7.95
Cc1ccc(C(=O)N2CCN(Cc3nc(C(C)C)no3)CC2)c(=O)[nH]1	-7.67
CC[C@@H]1N(Cc2ccco2)CCC[C@]12CCC(=O)N2C	-0.00736
O=C(CS(=O)(=O)Cc1ccccc1)NCc1ccccc1F	-17.6
Cc1c(NC(=O)N(C)CCCc2cnn(C)c2)cnn1C	-1.23
CCN(C)C[C@@H]1CN(Cc2cccc(O)c2)C[C@@H]1CO	-1.13
CN1CCC/C1=N\S(=O)(=O)c1ccc(NC(=O)Cc2cccs2)cc1	-10.6
Cc1ccc(-n2c(SCC(=O)O)nnc2-c2cccc(C)c2)cc1	-2.05
CC(C)CNC(=O)C1=NOC2(CCN(Cc3ccoc3)C2)C1 (configuration not stated)	-3.42
CC(=O)NC1CCN(c2nc(N(C)C)nc3c2CCCC3)CC1	-10.7
CCCc1nc(C)cc(NCCc2nnc(N)s2)n1	3.07
CC(C)(C)c1nnc(CN2CCn3c(nnc3C3CC3)C2)o1	4.45
COCCn1cc2c(n1)C(CNCc1ccco1)OCC2 (configuration not stated)	-11.9
COC(C)(C)C(=O)NCC1CCN(Cc2cc3ccccc3[nH]2)C1 (configuration not stated)	5.85
CC(CCc1ccccc1)N1CCC(C(=O)Nc2ccccn2)CC1 (configuration not stated)	13.5
CCc1nc(NS(=O)(=O)c2cc(C)ccc2Br)no1	4.66
CNc1cc(C(=O)N2CCC3(CC2)Nc2ccccc2NC3=O)ccn1	3.46
